The values that follow come from ChEMBL document CHEMBL2146445, “Discovery of BIIB042, a Potent, Selective, and Orally Bioavailable γ-Secretase Modulator” (ACS Med Chem Lett, 2011).

For data set [1], the system named is Plasma. Nature of the data set: Plasma concentration in CF1 mouse at 10 mg/kg, po. Format: ADME, organism-based. The arrangement: dose 10 mg/kg, route oral. The conditions noted are these: in vivo. The procedure, abridged: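 Wild-type (CF-1) mice given compound orally as a solution in ethanol:propylene glycol:10% solutol (1:1:8). Animals sacrificed 4 h post-dose; brain and plasma collected for drug exposure and Aβ levels.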

Data set [2] concerns Plasma. The data set can be described thus: Fraction unbound in mouse plasma. Format: ADME, cell-free.
Data set [3] has as its target Gamma-secretase. Nature of the data set: Modulation of gamma-secretase in human H4 cells expressing wild type APP assessed as reduction in amyloid beta42 level. Format: cell-based.
For data set [4], the target named is T1, Cytochrome P450 1A2 (Homo sapiens, UniProt P05177).
T1 sequence (P05177 whole entry): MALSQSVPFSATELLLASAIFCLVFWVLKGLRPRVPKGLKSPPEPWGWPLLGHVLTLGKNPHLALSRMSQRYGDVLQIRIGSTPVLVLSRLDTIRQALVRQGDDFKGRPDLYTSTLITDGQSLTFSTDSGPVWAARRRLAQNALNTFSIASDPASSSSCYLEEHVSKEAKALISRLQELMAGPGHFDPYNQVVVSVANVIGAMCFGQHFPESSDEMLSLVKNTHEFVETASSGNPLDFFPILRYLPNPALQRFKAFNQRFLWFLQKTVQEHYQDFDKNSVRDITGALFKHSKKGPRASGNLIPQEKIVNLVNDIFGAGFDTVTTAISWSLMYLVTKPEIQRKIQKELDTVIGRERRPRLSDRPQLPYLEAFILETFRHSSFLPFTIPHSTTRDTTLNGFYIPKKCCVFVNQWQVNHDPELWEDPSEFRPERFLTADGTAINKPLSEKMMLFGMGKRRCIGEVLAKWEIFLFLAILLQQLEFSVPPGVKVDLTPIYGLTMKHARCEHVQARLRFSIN
The data set can be described thus: Inhibition of human CYP1A2. Format: ADME.

Data set [5] addresses Cytochrome P450 2C9 (Homo sapiens, UniProt P11712). Nature of the data set: Inhibition of human CYP2C9. The class given is ADME.
Data set [6] has as its target T2, Prostaglandin G/H synthase 2 (Homo sapiens, UniProt P35354).
T2 sequence (P35354 whole entry): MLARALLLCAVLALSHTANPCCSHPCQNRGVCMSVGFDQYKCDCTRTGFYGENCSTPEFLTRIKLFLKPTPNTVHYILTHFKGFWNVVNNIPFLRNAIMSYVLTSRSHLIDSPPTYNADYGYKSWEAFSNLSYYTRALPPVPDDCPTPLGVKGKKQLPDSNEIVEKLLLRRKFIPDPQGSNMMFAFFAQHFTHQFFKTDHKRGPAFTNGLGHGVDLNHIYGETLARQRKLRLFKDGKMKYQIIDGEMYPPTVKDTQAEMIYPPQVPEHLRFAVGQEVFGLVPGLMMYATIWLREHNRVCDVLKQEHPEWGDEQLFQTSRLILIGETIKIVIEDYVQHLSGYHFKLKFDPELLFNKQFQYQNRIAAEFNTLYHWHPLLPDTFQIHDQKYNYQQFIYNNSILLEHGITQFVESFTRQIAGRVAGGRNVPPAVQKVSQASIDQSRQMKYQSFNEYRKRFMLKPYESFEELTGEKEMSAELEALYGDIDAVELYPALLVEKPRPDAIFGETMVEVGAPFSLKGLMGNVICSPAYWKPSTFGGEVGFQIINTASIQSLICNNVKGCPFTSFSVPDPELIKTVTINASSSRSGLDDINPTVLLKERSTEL
The data set can be described thus: Inhibition of COX2.

Data set [7] relates to Mus musculus. Nature of the data set: Antialzheimer activity in CF1 mouse assessed as reduction in amyloid beta 42 level in brain at 10 mg/kg, po. Format: functional. The arrangement: scale not given: the % may be the effect or the level left. The essentials: (§1)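 Wild-type CF-1 mice received a single oral dose as a solution in ethanol:propylene glycol:10% solutol (1:1:8). Animals were sacrificed 4 h after dosing. Brain and plasma were collected for drug concentration and Aβ levels. Aβ change was expressed relative to vehicle-treated controls.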

In data set [8] the test system is Plasma. The data set can be described thus: Fraction unbound in dog plasma. The class given is ADME, cell-free, Canis lupus familiaris.
The subject of data set [9] is Plasma. The data set can be described thus: Fraction unbound in monkey plasma. As to conditions: rhesus monkey. The class given is ADME, cell-free, Macaca mulatta.
Data set [10] has as its system Rattus norvegicus. The data set can be described thus: Antialzheimer activity in Fischer rat assessed as reduction in amyloid beta 42 level in brain at 10 mg/kg, po. The class given is functional. Also on record: scale not given: the % may be the effect or the level left.
The target of data set [11] is Voltage-gated inwardly rectifying potassium channel KCNH2 (Homo sapiens, UniProt Q12809). Nature of the data set: Inhibition of human ERG by patch clamp assay. The procedure, abridged:
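hERG was tested in an automated FastPatch patch-clamp assay, giving an EC50 readout.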
A general note: The patch-clamp technique gives a direct electrical read-out from membranes.

Data set [12] concerns Cynomolgus monkey. Nature of the data set: Antialzheimer activity in cynomolgus monkey assessed as reduction in amyloid beta 42 level in plasma at 10 mg/kg, po at 5 hrs. Format: functional, Macaca fascicularis. The arrangement: scale not given: the % may be the effect or the level left.
Data set [13] relates to Brain. The data set can be described thus: Drug uptake in CF1 mouse brain at 10 mg/kg, po. Format: ADME, organism-based. The arrangement: dose 10 mg/kg, route oral. The conditions noted are these: in vivo, read-out: Drug uptake. The procedure, abridged: as §1
Data set [14] concerns Salmonella typhimurium. The data set can be described thus: Mutagenicity in Salmonella typhimurium. Format: toxicity, organism-based. As to conditions: salmonella enterica subsp. enterica serovar typhimurium.
The nature of data set [15]: Apparent permeability across human Caco2 cells. The class given is ADME, cell-based. The conditions noted are these: Caco-2. (Passage across Caco-2 layers is used to estimate intestinal permeability.)
Data set [16] in a line: Modulation of gamma-secretase in CHO cells overexpressing APP V717 mutant assessed as reduction in amyloid beta42 level after 17 hrs by ELISA. The class given is cell-based. The conditions noted are these: Cricetulus griseus. The procedure, abridged: (§2)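 CHO cells overexpressing APP V717F; Aβ42, Aβ40 and Aβ38 quantified together in each well by multiplex Aβ ELISA. EC50 is the mean of at least two determinations.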
(In general: An ELISA detects its analyte on a solid surface through an enzyme-linked reagent.)

The subject of data set [17] is Plasma. Nature of the data set: Fraction unbound in human plasma. Format: ADME, cell-free.
The subject of data set [18] is Plasma. The data set can be described thus: Fraction unbound in rat plasma. Format: ADME, cell-free.
The target in data set [19] is Cytochrome P450 2C19 (Homo sapiens, UniProt P33261). Nature of the data set: Inhibition of human CYP2C19. The class given is ADME.
In data set [20] the target is Cytochrome P450 2D6 (Homo sapiens, UniProt P10635). Nature of the data set: Inhibition of human CYP2D6. Format: ADME.
A short description of data set [21]: Modulation of gamma-secretase in CHO cells overexpressing APP V717 mutant assessed as increase in amyloid beta38 level after 17 hrs by ELISA. The class given is cell-based. The conditions noted are these: Cricetulus griseus. The essentials: as §2
Data set [22] concerns the target Prostaglandin G/H synthase 1 (Homo sapiens, UniProt P23219). Nature of the data set: Inhibition of COX1.

Prostaglandin G/H synthase 1, sequence (P23219 whole entry): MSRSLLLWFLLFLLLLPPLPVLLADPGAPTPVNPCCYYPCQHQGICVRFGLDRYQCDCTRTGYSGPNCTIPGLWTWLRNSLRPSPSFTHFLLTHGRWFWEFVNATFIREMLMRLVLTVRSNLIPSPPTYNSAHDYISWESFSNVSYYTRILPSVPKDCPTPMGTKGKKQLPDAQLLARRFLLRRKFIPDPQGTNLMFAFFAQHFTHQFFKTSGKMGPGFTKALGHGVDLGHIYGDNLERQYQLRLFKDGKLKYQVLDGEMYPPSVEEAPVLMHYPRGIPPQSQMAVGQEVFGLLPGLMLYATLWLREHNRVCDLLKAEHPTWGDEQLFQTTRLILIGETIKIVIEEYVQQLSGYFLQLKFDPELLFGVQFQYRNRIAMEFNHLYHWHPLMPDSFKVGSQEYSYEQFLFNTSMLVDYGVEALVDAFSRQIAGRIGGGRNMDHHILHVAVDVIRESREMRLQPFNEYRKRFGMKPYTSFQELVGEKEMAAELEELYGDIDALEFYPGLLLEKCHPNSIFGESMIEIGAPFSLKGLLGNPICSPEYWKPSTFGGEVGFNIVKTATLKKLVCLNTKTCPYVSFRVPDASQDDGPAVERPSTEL
Voltage-gated inwardly rectifying potassium channel KCNH2, sequence (Q12809 whole entry): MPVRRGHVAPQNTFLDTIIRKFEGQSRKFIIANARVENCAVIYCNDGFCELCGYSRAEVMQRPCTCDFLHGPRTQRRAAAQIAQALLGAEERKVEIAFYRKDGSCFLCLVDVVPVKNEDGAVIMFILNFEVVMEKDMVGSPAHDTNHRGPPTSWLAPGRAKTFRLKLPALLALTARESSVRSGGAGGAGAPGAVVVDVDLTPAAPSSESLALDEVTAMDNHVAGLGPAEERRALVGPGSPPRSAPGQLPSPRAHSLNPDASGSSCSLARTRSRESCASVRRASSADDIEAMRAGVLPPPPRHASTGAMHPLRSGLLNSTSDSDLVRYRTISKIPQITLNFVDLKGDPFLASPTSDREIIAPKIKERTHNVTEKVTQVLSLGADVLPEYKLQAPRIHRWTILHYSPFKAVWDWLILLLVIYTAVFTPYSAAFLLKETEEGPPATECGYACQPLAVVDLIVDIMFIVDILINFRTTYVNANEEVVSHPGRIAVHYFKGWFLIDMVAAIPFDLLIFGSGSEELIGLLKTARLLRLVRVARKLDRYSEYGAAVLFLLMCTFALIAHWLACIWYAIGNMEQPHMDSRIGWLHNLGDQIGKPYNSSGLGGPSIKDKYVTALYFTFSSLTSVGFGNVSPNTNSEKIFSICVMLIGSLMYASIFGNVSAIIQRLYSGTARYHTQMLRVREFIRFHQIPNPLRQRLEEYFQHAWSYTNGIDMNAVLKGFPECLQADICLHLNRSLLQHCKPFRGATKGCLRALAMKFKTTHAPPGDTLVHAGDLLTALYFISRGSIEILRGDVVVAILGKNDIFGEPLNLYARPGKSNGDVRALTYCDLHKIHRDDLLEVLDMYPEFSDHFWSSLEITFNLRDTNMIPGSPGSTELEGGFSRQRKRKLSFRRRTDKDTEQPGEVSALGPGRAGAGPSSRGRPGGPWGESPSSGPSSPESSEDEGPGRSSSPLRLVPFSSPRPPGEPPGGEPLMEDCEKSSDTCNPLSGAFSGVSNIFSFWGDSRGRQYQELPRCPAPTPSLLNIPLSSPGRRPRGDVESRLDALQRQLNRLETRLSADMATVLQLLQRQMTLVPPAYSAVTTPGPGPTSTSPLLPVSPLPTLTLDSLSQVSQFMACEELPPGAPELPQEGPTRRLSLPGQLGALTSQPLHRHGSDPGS
Cytochrome P450 2C9, sequence (P11712 whole entry): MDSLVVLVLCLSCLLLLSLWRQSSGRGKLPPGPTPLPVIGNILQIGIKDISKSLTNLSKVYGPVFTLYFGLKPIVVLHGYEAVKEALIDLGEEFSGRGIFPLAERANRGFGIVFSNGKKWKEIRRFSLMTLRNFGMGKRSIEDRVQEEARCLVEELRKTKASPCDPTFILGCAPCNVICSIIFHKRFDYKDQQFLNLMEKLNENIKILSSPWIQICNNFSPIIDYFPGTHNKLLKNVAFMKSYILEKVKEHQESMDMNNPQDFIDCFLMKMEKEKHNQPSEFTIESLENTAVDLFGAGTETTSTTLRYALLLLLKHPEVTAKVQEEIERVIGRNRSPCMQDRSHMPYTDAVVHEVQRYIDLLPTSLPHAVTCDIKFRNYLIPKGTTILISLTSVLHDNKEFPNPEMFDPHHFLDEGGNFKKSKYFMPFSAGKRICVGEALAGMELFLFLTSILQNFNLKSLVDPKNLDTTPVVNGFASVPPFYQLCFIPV
Cytochrome P450 2D6, sequence (P10635 whole entry): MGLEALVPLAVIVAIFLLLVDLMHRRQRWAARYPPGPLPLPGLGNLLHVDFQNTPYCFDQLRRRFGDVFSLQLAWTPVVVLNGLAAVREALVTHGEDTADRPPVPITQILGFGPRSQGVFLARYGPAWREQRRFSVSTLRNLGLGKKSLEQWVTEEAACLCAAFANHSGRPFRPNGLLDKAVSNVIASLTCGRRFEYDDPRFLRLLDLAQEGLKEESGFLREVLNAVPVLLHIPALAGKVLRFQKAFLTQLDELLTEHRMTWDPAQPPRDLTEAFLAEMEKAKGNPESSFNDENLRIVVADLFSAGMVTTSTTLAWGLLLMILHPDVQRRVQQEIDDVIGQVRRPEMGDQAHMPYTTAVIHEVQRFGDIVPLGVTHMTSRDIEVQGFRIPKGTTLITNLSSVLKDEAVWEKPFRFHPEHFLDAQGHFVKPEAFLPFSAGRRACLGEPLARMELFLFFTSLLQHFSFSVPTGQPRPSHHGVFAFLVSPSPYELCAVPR
Cytochrome P450 2C19, sequence (P33261 whole entry): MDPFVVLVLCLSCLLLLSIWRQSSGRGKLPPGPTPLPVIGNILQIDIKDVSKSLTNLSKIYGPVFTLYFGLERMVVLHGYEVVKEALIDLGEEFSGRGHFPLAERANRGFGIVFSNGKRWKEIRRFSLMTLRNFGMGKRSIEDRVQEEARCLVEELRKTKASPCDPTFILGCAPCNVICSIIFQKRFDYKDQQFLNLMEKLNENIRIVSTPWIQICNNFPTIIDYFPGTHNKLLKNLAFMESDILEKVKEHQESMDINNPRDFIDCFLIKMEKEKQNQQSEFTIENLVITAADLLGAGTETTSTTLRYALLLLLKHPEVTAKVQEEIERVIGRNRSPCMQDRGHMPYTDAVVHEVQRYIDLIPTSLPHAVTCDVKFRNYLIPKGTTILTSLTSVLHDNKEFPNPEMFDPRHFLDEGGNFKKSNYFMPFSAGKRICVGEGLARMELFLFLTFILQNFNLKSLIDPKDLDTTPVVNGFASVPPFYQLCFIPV

The term EC50 denotes the concentration giving half of the maximal effect. The term IC50 denotes the midpoint of a concentration-inhibition curve. By Papp is commonly meant the rate of passage across a membrane or cell layer, normalised by area and donor concentration. `CC1CCN([C@H](c2ccc(F)cc2)c2ccc([C@@H](C)C(=O)O)cc2-c2ccc(C(F)(F)F)cc2)CC1`: the values for the concentration in data set [1] and in data set [13] were 10 µM and 4.6 µM, respectively. The Fu in data set [2], in data set [8], in data set [9], in data set [17] and in data set [18] was below 0.1% in each case. For the same molecule, the concentration giving a half-maximal response (EC50) in data set [3] worked out at 0.07 µM; in data set [11] it was 15 µM; in data set [16], 0.17 µM; in data set [21] it was 0.15 µM. Also, the half-maximal inhibitory concentration (IC50) in data set [4] was above 35 µM; in [5] it was above 35 µM; in data set [6] it was 27 µM; in data set [19] it was above 35 µM; in data set [20], above 35 µM; in data set [22], 35 µM. The Activity in data set [7] was 40%; in data set [10], 30%; in data set [12], 30%; in [14] it was “Non-toxic”. In addition, the Papp in data set [15] is 43.8 ×10⁻⁶ cm/s.
